According to PMC4241170 (ACS Chemical Biology, 2014):

Legend:
HSP70 = assay: ITC, HSP70 presaturated with PET-16, interaction with PES; format: binding, human; settings: data not shown
[1] = tested on: nucleotide-free HSP70 protein; assay: ITC, nucleotide-free HSP70; format: binding, human; settings: compared with ADP-bound form; 42 °C
GRP75 = settings: ref [5],[19]; cited from earlier work
GRP78 (BiP) = settings: ref [5],[19]; cited from earlier work
HSP70 (aa 386-616) = HSP70 (aa 386-616) (Homo sapiens, UniProt P0DMV8); assay: ITC, C-terminal domain of HSP70; format: binding; settings: Figure 2J
Outline: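 Recombinant HSP70 C-terminal fragment (aa 386–616) titrated against test compound by isothermal titration calorimetry. Kd reported as average and standard deviation of three independent experiments.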

DnaK (aa 389-607) = DnaK (aa 389-607) (Escherichia coli, UniProt P0A6Y8); assay: ITC, DnaK SBD; format: binding, E. coli; settings: data not shown
mammalian tumor cells = assay: Viability of mammalian tumor cells; format: cell-based; settings: TPP moiety alone, Figure 1C
Outline: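 Human A875 melanoma cells and nontransformed human IMR90 fibroblasts treated for 24 h alongside a DMSO vehicle control. Results are representative of four independent experiments.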

E. coli DH5α = assay: Growth of E. coli at elevated temperature; format: cell-based; settings: 6 h at 43 °C, 30 μM in Figure 1E
Outline: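 E. coli DH5α grown with varying concentrations of test compound for 6 h at 43 °C, with a DMSO vehicle control; one comparison used 30 μM. Growth measured in four independent experiments, with s.d. error bars.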

Chain of DnaK (aa 389-607) (P0A6Y8 389-607): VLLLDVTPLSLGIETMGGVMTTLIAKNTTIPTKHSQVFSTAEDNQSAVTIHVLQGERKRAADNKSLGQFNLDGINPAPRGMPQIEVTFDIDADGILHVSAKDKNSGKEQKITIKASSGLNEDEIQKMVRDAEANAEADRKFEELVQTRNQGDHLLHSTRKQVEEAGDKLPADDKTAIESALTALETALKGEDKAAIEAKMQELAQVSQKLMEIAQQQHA
Chain of HSP70 (aa 386-616) (P0DMV8 386-616): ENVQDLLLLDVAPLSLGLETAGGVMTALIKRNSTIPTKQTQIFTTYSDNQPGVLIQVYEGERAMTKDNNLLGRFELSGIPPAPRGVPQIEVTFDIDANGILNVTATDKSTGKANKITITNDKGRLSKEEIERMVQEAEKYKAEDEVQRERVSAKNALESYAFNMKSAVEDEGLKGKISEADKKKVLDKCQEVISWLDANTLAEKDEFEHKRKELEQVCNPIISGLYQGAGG

Compound	interaction of HSP70 with PES after presaturation with PET-16 (HSP70)	interaction with nucleotide-free HSP70 (ITC) [1]	interaction with GRP75 (GRP75)	interaction with GRP78 (BiP) (GRP78 (BiP))	binding to HSP70 SBD (ITC) (HSP70 (aa 386-616))	binding to DnaK SBD (ITC) (DnaK (aa 389-607))	effect on viability of mammalian tumor cells (mammalian tumor cells)	effect on growth of E. coli (E. coli DH5α)
NS(=O)(=O)C#Cc1ccccc1 [PES, 2-phenylethynesulfonamide]	impairs the interaction	comparable affinity	do not interact	do not interact	–	–	–	–
triphenylphosphine (TPP) bromide	–	–	–	–	does not bind	does not bind	little discernible effect	did not detect an effect
